Assay results of several laboratories.
Compare with care: the assays were run in different laboratories. Converted amounts (≈) assume the structure as drawn.

O=C(CO/N=c1\cc2n(-c3ccc(Cl)cc3)c3ccccc3nc-2cc1Nc1ccc(Cl)cc1)NCc1ccc(C(F)(F)F)cc1 — MIC (Mycobacteroides abscessus; microbial growth; clinical isolate): > 30 µM
CN(C)c1cc(NC(=O)CNC(C)(C)C)c(O)c2c1C[C@H]1C[C@H]3[C@H](N(C)C)C(O)=C(C(N)=O)C(=O)[C@@]3(O)C(O)=C1C2=O — IC50 (Mycobacteroides abscessus; microbial growth, resazurin; ATCC19977): 0.28 µg/mL
C=CC(=O)NC1CCN(c2ncc3ncnc(Nc4ccc(Oc5ccc6c(c5)ncn6C)c(C)c4)c3n2)CC1 — EC50 (ONS-76; cell growth or viability): 483 nM
Clc1ccc(Nc2cc3nc4ccccc4n(-c4ccc(Cl)cc4)c-3c/c2=N\OCc2ccccc2)cc1 — MIC (Mycobacteroides abscessus; microbial growth; clinical isolate): > 30 µM
CN(C)c1cc(NC(=O)Cc2cncnc2)c(O)c2c1C[C@H]1C[C@H]3[C@H](N(C)C)C(O)=C(C(N)=O)C(=O)[C@@]3(O)C(O)=C1C2=O — IC50 (Mycobacteroides abscessus; microbial growth, resazurin; ATCC19977): 0.74 µg/mL
O=C(NO)c1ccc(CNc2nc3cccc(-c4ccc5c(c4)OCO5)n3n2)cc1 — GI50 (T47D; cell growth or viability, SRB): 430 nM
CC(C)/N=c1\cc2n(-c3ccc(Cl)cc3)c3ccccc3nc-2cc1Nc1ccc(Cl)cc1 — MIC (Mycobacteroides abscessus; microbial growth; clinical isolate): 3.75 µM (≈ 1.78 µg/mL)
C=C(F)C(=O)N1CCN(c2nc(OC[C@@H]3CCCN3C)nc3c2CCN(c2cccc4cccc(Cl)c24)C3)C[C@@H]1CC#N — IC50 (SW837; cell growth or viability, ATP luminescence; 3D culture): 5.77 nM
COc1cc(C#CC(=O)C(C)C)ccc1O — activity vs control (Pseudomonas aeruginosa; microbial growth, absorbance; 10 µM, 24 h): 94%
C[C@H](NC(=O)CO/N=c1\cc2n(-c3ccc(Cl)cc3)c3ccccc3nc-2cc1Nc1ccc(Cl)cc1)C(=O)OC(C)(C)C — MIC (Mycobacteroides abscessus; microbial growth; clinical isolate): > 30 µM
OC(C#Cc1ccc(F)c(F)c1)c1cccc(Cl)c1 (stereo not shown) — activity vs control (Pseudomonas aeruginosa; microbial growth, absorbance; 10 µM, 24 h): 96%
CN(C)c1cc(CNCC(C)(C)C)c(O)c2c1C[C@H]1C[C@H]3[C@H](N(C)C)C(O)=C(C(N)=O)C(=O)[C@@]3(O)C(O)=C1C2=O — IC50 (Mycobacteroides abscessus; microbial growth, resazurin; ATCC19977): < 1 µg/mL
COc1cc(C#CC(=O)c2cccc(Cl)c2)ccc1O — activity vs control (Pseudomonas aeruginosa; microbial growth, absorbance; 10 µM, 24 h): 102%
CN(C)c1cc(NC(=O)CCc2cccnc2)c(O)c2c1C[C@H]1C[C@H]3[C@H](N(C)C)C(O)=C(C(N)=O)C(=O)[C@@]3(O)C(O)=C1C2=O — IC50 (Mycobacteroides abscessus; microbial growth, resazurin; ATCC19977): 5.63 µg/mL
O=C(C#Cc1ccc(F)c(F)c1)c1ccccc1 — activity vs control (Pseudomonas aeruginosa; microbial growth, absorbance; 10 µM, 24 h): 94%
C[C@H](NC(=O)CO/N=c1\cc2n(-c3ccc(Cl)cc3)c3ccccc3nc-2cc1Nc1ccc(Cl)cc1)C(=O)O — MIC (Mycobacteroides abscessus; microbial growth; clinical isolate): > 30 µM
COc1cc(C#CC(=O)C2CCCCC2)ccc1O — activity vs control (Pseudomonas aeruginosa; microbial growth, absorbance; 10 µM, 24 h): 81%
CN(C)c1cc(NC(=O)Cc2ccncn2)c(O)c2c1C[C@H]1C[C@H]3[C@H](N(C)C)C(O)=C(C(N)=O)C(=O)[C@@]3(O)C(O)=C1C2=O — IC50 (Mycobacteroides abscessus; microbial growth, resazurin; ATCC19977): 0.59 µg/mL
COc1ccc(C(=O)C#Cc2ccc(O)c(OC)c2)cc1 — activity vs control (Pseudomonas aeruginosa; microbial growth, absorbance; 10 µM, 24 h): 95%
CN(C)c1cc(NC(=O)Cc2cccnc2)c(O)c2c1C[C@H]1C[C@H]3[C@H](N(C)C)C(O)=C(C(N)=O)C(=O)[C@@]3(O)C(O)=C1C2=O — IC50 (Mycobacteroides abscessus; microbial growth, resazurin; ATCC19977): 1.29 µg/mL
Cc1cccc(C(=O)C#Cc2ccc(F)c(F)c2)c1 — activity vs control (Pseudomonas aeruginosa; microbial growth, absorbance; 100 µM, 24 h): 100%
CN(C)c1cc(NC(=O)Cc2ccn(C)n2)c(O)c2c1C[C@H]1C[C@H]3[C@H](N(C)C)C(O)=C(C(N)=O)C(=O)[C@@]3(O)C(O)=C1C2=O — IC50 (Mycobacteroides abscessus; microbial growth, resazurin; ATCC19977): 0.86 µg/mL
